As a reminder, the T/C is the result in the treated group divided by that in the control group, in per cent. One may read the IC50 as the concentration that gives 50% inhibition. Low values mean greater potency, high ones weaker potency.

In assay [1] the test system is Mus musculus. Description: Antitumor activity expressed as a ratio of tumor volumes of test (T) animals compared to control (C) animals(100) at a dose of 12.5 mg/kg/day. It is filed as functional. The essentials:
(§1)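 BDF1 female mice in groups of 5 received 10^6 M5076 cells im into the left leg on day 0. Drug was dissolved in 10-20% DMSO in arachis oil and given ip daily on days 1-17; controls got vehicle only. Tumor volumes were measured on days 12, 16, 20 and 24. T/C = test/control tumor volume ×100.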

For assay [2], the system named is Mus musculus. The experiment in a line: Number of M5076 reticulum cell sarcoma bearing mice survived among the tested (5) on day 24 after treating with compound dose of 12.5 mg/Kg/day. It is filed as functional. The essentials:
as §1

In assay [3] the target is T1, Bifunctional dihydrofolate reductase-thymidylate synthase (Toxoplasma gondii, UniProt Q07422).
T1 sequence (Q07422 whole entry): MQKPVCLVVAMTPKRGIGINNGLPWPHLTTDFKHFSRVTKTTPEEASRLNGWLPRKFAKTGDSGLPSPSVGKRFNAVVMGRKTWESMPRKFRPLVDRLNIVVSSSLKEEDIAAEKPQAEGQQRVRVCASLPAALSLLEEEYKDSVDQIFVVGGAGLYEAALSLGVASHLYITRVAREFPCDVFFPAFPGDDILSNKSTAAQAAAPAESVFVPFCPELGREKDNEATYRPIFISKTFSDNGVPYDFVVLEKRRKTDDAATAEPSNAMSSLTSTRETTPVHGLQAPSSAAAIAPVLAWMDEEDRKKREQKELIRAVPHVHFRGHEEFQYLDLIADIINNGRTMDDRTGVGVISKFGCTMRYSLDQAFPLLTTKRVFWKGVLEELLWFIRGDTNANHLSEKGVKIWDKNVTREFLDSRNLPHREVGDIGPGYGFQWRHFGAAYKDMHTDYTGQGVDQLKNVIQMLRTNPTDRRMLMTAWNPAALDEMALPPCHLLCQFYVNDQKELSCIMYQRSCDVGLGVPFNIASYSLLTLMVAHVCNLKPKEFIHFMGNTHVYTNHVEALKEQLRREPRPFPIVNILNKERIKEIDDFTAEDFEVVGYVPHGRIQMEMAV
Description: Inhibitory activity against Dihydrofolate reductase from Toxoplasma gondii was evaluated using 90 uM dihydrofolic acid as substrate.

Assay [4] deals with Mus musculus. Description: Antitumor activity expressed as a ratio of tumor volumes of test (T) animals compared to control (C) animals(100) at a dose of 25 mg/kg/day. Type of assay: functional. In outline: as §1
The test system of assay [5] is Mus musculus. Description: Number of M5076 reticulum cell sarcoma bearing mice survived among the tested (5) on day 24 after treating with compound dose of 25 mg/Kg/day. Type of assay: functional. In outline:
as §1

In assay [6] the test system is Mus musculus. Description: Antitumor activity expressed as a ratio of tumor volumes of test (T) animals compared to control (C) animals(100) at a dose of 3.125 mg/kg/day. Type of assay: functional. The essentials:
as §1

The subject of assay [7] is Mus musculus. The experiment in a line: Number of M5076 reticulum cell sarcoma bearing mice survived among the tested (5) on day 24 after treating with compound dose of 3.125 mg/Kg/day. It is filed as functional. In outline:
as §1

With `CCc1nc(N)nc(N)c1-c1ccc(N(C)Cc2ccc(C(=O)NC)cc2)c([N+](=O)[O-])c1`, the T/C in the assay with Mus musculus [1] came out at 15%. Moreover, the Survivors in the assay with Mus musculus [2] is recorded as 5. In assay [3], this compound yielded an IC50 of 7.4 nM. Take `CCOC(=O)CCC(NC(=O)c1ccc(CNc2ccc(-c3c(N)nc(N)nc3CC)cc2[N+](=O)[O-])cc1)C(=O)OCC` (stereo not drawn): the IC50 in assay [3] turned out to be 7.1 nM. Take `CCc1nc(N)nc(N)c1-c1ccc(N(C)Cc2ccc(C(=O)O)cc2)c([N+](=O)[O-])c1`: the T/C with Mus musculus [1] worked out at 100%. The Survivors in the assay with Mus musculus [2] is 5. Also, half-maximal inhibition in assay [3] (IC50) required 3.1 nM. The compound `CCc1nc(N)nc(N)c1-c1ccc(NCc2ccc(C(=O)N(C)C)cc2)c([N+](=O)[O-])c1` came in with an IC50 in assay [3] of 7.9 nM. In other words, the single-digit nanomolar range. The same measure, in the same setting: in the case of `CCc1nc(N)nc(N)c1-c1ccc(NCc2ccc(S(N)(=O)=O)cc2)c([N+](=O)[O-])c1` it was 5.8 nM; in that of `CCc1nc(N)nc(N)c1-c1ccc(NCc2ccc(C(=O)NC(CCC(=O)O)C(=O)O)cc2)c([N+](=O)[O-])c1` (stereo not drawn), 6.2 nM; in that of `CCc1nc(N)nc(N)c1-c1ccc(NCc2ccc(C(=O)N3CCCCC3)cc2)c([N+](=O)[O-])c1`, 140 nM. Same read-out and setting: to `CCc1nc(N)nc(N)c1-c1ccc(N(C)Cc2ccc(C3=NC(C)(C)CO3)cc2)c([N+](=O)[O-])c1` belongs 14 nM; to `CCc1nc(N)nc(N)c1-c1ccc(NCc2ccc(C(=O)O)cc2)c([N+](=O)[O-])c1`, 1.8 nM. Still for that read-out and setting: to `CCc1nc(N)nc(N)c1-c1ccc(NCc2ccc(C(=O)NC)cc2)c([N+](=O)[O-])c1` belongs 4.3 nM; to `CCc1nc(N)nc(N)c1-c1ccc(NCc2ccc(C3OCCO3)cc2)c([N+](=O)[O-])c1`, 15 nM; to `CCc1nc(N)nc(N)c1-c1ccc(NCc2ccc(C(N)=O)cc2)c([N+](=O)[O-])c1`, 3.7 nM. Consider `CCc1nc(N)nc(N)c1-c1ccc(N(C)Cc2ccccc2)c([N+](=O)[O-])c1`, for which, in the assay with Mus musculus [4], the T/C is recorded as 37%. For the same compound, the Survivors with Mus musculus [5] was 5. In assay [3], `CCc1nc(N)nc(N)c1-c1ccc(NCc2ccccc2)c([N+](=O)[O-])c1` gave an IC50 of 19 nM. In other words, the double-digit nanomolar range. Turning to `CN(Cc1cnc2nc(N)nc(N)c2n1)c1ccc(C(=O)N[C@@H](CCC(=O)O)C(=O)O)cc1` [METHOTREXATE], the T/C in the assay on Mus musculus [6] was found to be 92%. Moreover, the Survivors with Mus musculus [7] was 5. In the same order, the values of `Cc1nc(N)nc(N)c1-c1ccc(Cl)c(Cl)c1` [METOPRINE] are under 8% and 1.

These data come from ChEMBL document CHEMBL1130351, “Nonclassical 2,4-diamino-5-aryl-6-ethylpyrimidine antifolates: activity as inhibitors of dihydrofolate reductase from Pneumocystis carinii and Toxoplasma gondii and as antitumor agents” (J Med Chem, 1997).
